Measurements from ChEMBL document CHEMBL1153029, “In vitro and in vivo studies of 6,8-(diaryl)imidazo[1,2-a]pyrazin-3(7H)-ones as new antioxidants” (Bioorg Med Chem, 2009).
Values belong to the compound of their own block, whether it stands above or below them.

How the values were obtained:
Hamster = assay: Antioxidant activity against microvascular damage in hamster model of cheek pouch submitted to ischemia/reperfusion assessed as inhibition of leaky sites at 3 mg/kg treated by gavage route 30 mins before anesthesia measured after 30 mins of reperfusion by FITC-dextran based microscopy; assay type: functional; conditions: Cricetinae, po
How it was run: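 Hamsters anesthetized, kept on a-chloralose (100 mg/kg) via the femoral vein, femoral artery cannulated for blood pressure, body temperature 37.5 °C. Compound at 3 mg/kg or solvent given by gavage in 0.2 ml, 3 animals per group. FITC-dextran (150,000 Da) given i.v. at 25 mg/100 g. Cuff ischemia of everted pouch. Leaky sites counted; % inhibition = [1 − mean treated/mean control] × 100.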

[1] = Chemical stability after 19 hrs; assay type: physicochemical
How it was run: (§1)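 Aerobic oxidation of imidazopyrazinone (10^-3 M) with internal standard (5 × 10^-4 M) in 90:10:0.1 CH2Cl2/isopropanol/DEA. Sealed vial under white light at 23 °C for 19 h. Products quantified by HPLC against calibration curves, detection at 280 nm.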

[2] = Antioxidant activity assessed as chemical oxidative degradation into N-(5-(4-hydroxyphenyl)-3-phenylpyrazin-2-yl)acetamide at 1000 uM after 19 hrs by HPLC; assay type: functional; how it was run: as §1
[3] = Antioxidant activity assessed as chemical oxidative degradation into N-(3-(4-(dimethylamino)phenyl)-5-(4-hydroxyphenyl)pyrazin-2-yl)acetamide at 1000 uM after 19 hrs by HPLC; assay type: functional; how it was run: as §1
[4] = Antioxidant activity assessed as chemical oxidative degradation into 4-(5-amino-6-(4-methoxyphenyl)pyrazin-2-yl)phenol at 1000 uM after 19 hrs by HPLC; assay type: functional; how it was run: as §1
[5] = Antioxidant activity assessed as chemical oxidative degradation into N-(5-(4-hydroxyphenyl)-3-(4-(trifluoromethyl)phenyl)pyrazin-2-yl)acetamide at 1000 uM after 19 hrs by HPLC; assay type: functional; how it was run: as §1
[6] = Antioxidant activity assessed as time required for chemical oxidative degradation of compound at 80 uM by HPLC in presence of azo-bis-isobutyronitrile; assay type: functional
[7] = Antioxidant activity assessed as chemical oxidative degradation into N-(5-(4-hydroxyphenyl)pyrazin-2-yl)benzamide at 80 uM by HPLC in presence of linoleic acid and azo-bis-isobutyronitrile; assay type: functional
[8] = Antioxidant activity assessed as chemical oxidative degradation into 4-(5-aminopyrazin-2-yl)phenol at 80 uM after 18 hrs by HPLC in presence of azo-bis-isobutyronitrile; assay type: functional
[9] = Antioxidant activity assessed as chemical oxidative degradation into 4-(5-aminopyrazin-2-yl)phenol at 80 uM by HPLC in presence of linoleic acid and azo-bis-isobutyronitrile; assay type: functional
[10] = Antioxidant activity assessed as chemical oxidative degradation into 4-(5-aminopyrazin-2-yl)phenol at 80 uM after 18 hrs by HPLC; assay type: functional
How it was run: (§2)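 Imidazopyrazinone mixed 1:1 with standard (8 × 10^-5 M) in 96:4 ACN–EtOH. Kept in the dark at 37 °C and sampled by HPLC hourly for 18 h.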

[11] = Antioxidant activity assessed as chemical oxidative degradation into N-(5-(4-hydroxyphenyl)pyrazin-2-yl)benzamide at 80 uM by HPLC in presence of linoleic acid; assay type: functional
[12] = Antioxidant activity assessed as chemical oxidative degradation into benzoic acid at 80 uM by HPLC in presence of linoleic acid and azo-bis-isobutyronitrile; assay type: functional
[13] = Antioxidant activity assessed as chemical oxidative degradation into 4-(5-aminopyrazin-2-yl)phenol at 80 uM by HPLC in presence of linoleic acid; assay type: functional
[14] = Antioxidant activity assessed as chemical oxidative degradation into benzoic acid at 80 uM by HPLC in presence of linoleic acid; assay type: functional
[15] = Antioxidant activity assessed as chemical oxidative degradation into N-(5-(4-hydroxyphenyl)pyrazin-2-yl)benzamide at 80 uM after 18 hrs by HPLC in presence of azo-bis-isobutyronitrile; assay type: functional
[16] = Antioxidant activity assessed as chemical oxidative degradation into N-(5-(4-hydroxyphenyl)pyrazin-2-yl)benzamide at 80 uM after 18 hrs by HPLC; assay type: functional; how it was run: as §2
[17] = Antioxidant activity assessed as time required for chemical oxidative degradation of compound at 80 uM by HPLC in presence of linoleic acid; assay type: functional
[18] = Antioxidant activity assessed as chemical oxidative degradation into 4-(5-amino-6-(4-(trifluoromethyl)phenyl)pyrazin-2-yl)phenol at 1000 uM after 19 hrs by HPLC; assay type: functional; how it was run: as §1
[19] = Antioxidant activity assessed as chemical oxidative degradation into 4,4'-(3-aminopyrazine-2,6-diyl)diphenol at 1000 uM after 19 hrs by HPLC; assay type: functional; how it was run: as §1
[20] = Antioxidant activity assessed as chemical oxidative degradation into N-(5-(4-hydroxyphenyl)-3-(4-methoxyphenyl)pyrazin-2-yl)acetamide at 1000 uM after 19 hrs by HPLC; assay type: functional; how it was run: as §1
[21] = Antioxidant activity assessed as chemical oxidative degradation into 4-(5-amino-6-phenylpyrazin-2-yl)phenol at 1000 uM after 19 hrs by HPLC; assay type: functional; how it was run: as §1
[22] = Antioxidant activity assessed as chemical oxidative degradation into 1-(4-(3-amino-6-(4-hydroxyphenyl)pyrazin-2-yl)phenyl)ethanone at 1000 uM after 19 hrs by HPLC; assay type: functional; how it was run: as §1
[23] = Antioxidant activity assessed as chemical oxidative degradation into 4-(5-amino-6-(4-(dimethylamino)phenyl)pyrazin-2-yl)phenol at 1000 uM after 19 hrs by HPLC; assay type: functional; how it was run: as §1
[24] = Antioxidant activity assessed as chemical oxidative degradation into N-(3,5-bis(4-hydroxyphenyl)pyrazin-2-yl)acetamide at 1000 uM after 19 hrs by HPLC; assay type: functional; how it was run: as §1
[25] = Antioxidant activity assessed as chemical oxidative degradation into N-(3-(4-fluorophenyl)-5-(4-hydroxyphenyl)pyrazin-2-yl)acetamide at 1000 uM after 19 hrs by HPLC; assay type: functional; how it was run: as §1
[26] = Antioxidant activity assessed as chemical oxidative degradation into N-(3-(4-acetylphenyl)-5-(4-hydroxyphenyl)pyrazin-2-yl)acetamide at 1000 uM after 19 hrs by HPLC; assay type: functional; how it was run: as §1
[27] = Antioxidant activity assessed as chemical oxidative degradation into 4-(5-amino-6-(4-fluorophenyl)pyrazin-2-yl)phenol at 1000 uM after 19 hrs by HPLC; assay type: functional; how it was run: as §1
[28] = Stability at pH 7.4 at 80 uM during 1 day by HPLC in presence of linoleic acid and azo-bis-isobutyronitrile; assay type: physicochemical; conditions: buffer, pH 7.4, 24 h

Structure (SMILES): Cc1nc2c(-c3ccc(O)cc3)[nH]c(-c3ccc(O)cc3)cn-2c1=O
inhibition in vivo at 3 mg/kg (Hamster): 40%

Structure (SMILES): Cc1nc2c(-c3ccccc3)[nH]c(-c3ccc(O)cc3)cn-2c1=O
inhibition in vivo at 3 mg/kg (Hamster): 12%

Stability [1]: Stable
Structure (SMILES): CC(=O)Nc1ncc(-c2ccc(O)cc2)nc1-c1ccccc1
Activity [2]: 15%

Structure (SMILES): CC(=O)Nc1ncc(-c2ccc(O)cc2)nc1-c1ccc(N(C)C)cc1
Activity [3]: 18%

Structure (SMILES): Cc1nc2c(-c3ccc(C(F)(F)F)cc3)[nH]c(-c3ccc(O)cc3)cn-2c1=O
inhibition in vivo at 3 mg/kg (Hamster): 17%

Structure (SMILES): COc1ccc(-c2nc(-c3ccc(O)cc3)cnc2N)cc1
inhibition in vivo at 3 mg/kg (Hamster): 10%
Activity [4]: 71%

Structure (SMILES): Cc1nc2c(-c3ccc(N(C)C)cc3)[nH]c(-c3ccc(O)cc3)cn-2c1=O
inhibition in vivo at 3 mg/kg (Hamster): 21%

Structure (SMILES): CC(=O)Nc1ncc(-c2ccc(O)cc2)nc1-c1ccc(C(F)(F)F)cc1
Activity [5]: 16%

Structure (SMILES): Oc1ccc(-c2cn3c(O)c(-c4ccccc4)nc3cn2)cc1
Activity [6]: 5 h
Activity [7]: 57%
Activity [8]: 44%
Activity [9]: 40%
Activity [10]: 9%
Activity [11]: 66%
Activity [12]: 33%
Activity [13]: 30%
Activity [14]: 27%
Activity [15]: 26%
Activity [16]: < 5%
Activity [17]: < 6 h

Structure (SMILES): Nc1ncc(-c2ccc(O)cc2)nc1-c1ccc(C(F)(F)F)cc1
inhibition in vivo at 3 mg/kg (Hamster): 14%
Activity [18]: 78%

Structure (SMILES): Nc1ncc(-c2ccc(O)cc2)nc1-c1ccc(O)cc1
inhibition in vivo at 3 mg/kg (Hamster): 29%
Activity [19]: 77%

Structure (SMILES): COc1ccc(-c2[nH]c(-c3ccc(O)cc3)cn3c(=O)c(C)nc2-3)cc1
inhibition in vivo at 3 mg/kg (Hamster): 44%

Structure (SMILES): COc1ccc(-c2nc(-c3ccc(O)cc3)cnc2NC(C)=O)cc1
Activity [20]: 21%

Structure (SMILES): Nc1ncc(-c2ccc(O)cc2)nc1-c1ccccc1
inhibition in vivo at 3 mg/kg (Hamster): 18%
Activity [21]: 66%

Structure (SMILES): CC(=O)c1ccc(-c2nc(-c3ccc(O)cc3)cnc2N)cc1
Activity [22]: 67%

Structure (SMILES): CN(C)c1ccc(-c2nc(-c3ccc(O)cc3)cnc2N)cc1
inhibition in vivo at 3 mg/kg (Hamster): 50%
Activity [23]: 68%

Structure (SMILES): Cc1nc2c(-c3ccc(F)cc3)[nH]c(-c3ccc(O)cc3)cn-2c1=O
inhibition in vivo at 3 mg/kg (Hamster): 34%

Structure (SMILES): CC(=O)Nc1ncc(-c2ccc(O)cc2)nc1-c1ccc(O)cc1
Activity [24]: 16%

Structure (SMILES): CC(=O)Nc1ncc(-c2ccc(O)cc2)nc1-c1ccc(F)cc1
Activity [25]: 17%

Structure (SMILES): CC(=O)Nc1ncc(-c2ccc(O)cc2)nc1-c1ccc(C(C)=O)cc1
Activity [26]: 22%

Structure (SMILES): COc1cc(C(C)=O)ccc1O [APOCYNIN]
inhibition in vivo at 3 mg/kg (Hamster): 40%

Structure (SMILES): Nc1ncc(-c2ccc(O)cc2)nc1-c1ccc(F)cc1
Activity [27]: 76%
inhibition in vivo at 3 mg/kg (Hamster): 42%

Stability [28]: Stable
Structure (SMILES): O=C(O)c1ccccc1 [BENZOIC ACID]

Stability [28]: Stable
Structure (SMILES): O=C(Nc1cnc(-c2ccc(O)cc2)cn1)c1ccccc1
